SF1 activator: SF-1 (human) activation | CHO-K1 Gal4-SF-1 LBD luciferase reporter; % increase over DMSO SF-1-specific signal | activation, % at 10 µM | actives 1.9% (n = 65,000) | Q13285;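 active = activation above the mean activation of all tested compounds plus 3 SD, cut at about 50% in these data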
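Assay system: CHO-K1 cells co-transfected with Gal4 DBD–human SF-1 LBD, 5xGal4 luciferase reporter; doses: 10 µM only; incubation: 20 h compound exposure at 37 °C after 1 h cell settling; signal: luciferase light emission; evaluation: percent activation versus DMSO; repeats: one test per compound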
M1 antag: blocks the rat M1 muscarinic receptor response to acetylcholine | AID 628 | actives 3.4% (n = 64,000) | P08482 | B-score at 10 µM | CHO-M1 cells, Fluo-4 calcium, ACh EC80 antagonist mode; active compounds read low;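 active = calcium fluorescence response, raw or row-and-column corrected B-score, differing from the plate sample mean either way at a set confidence level, mostly lower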
Target sequence (P08482 whole entry, looked up): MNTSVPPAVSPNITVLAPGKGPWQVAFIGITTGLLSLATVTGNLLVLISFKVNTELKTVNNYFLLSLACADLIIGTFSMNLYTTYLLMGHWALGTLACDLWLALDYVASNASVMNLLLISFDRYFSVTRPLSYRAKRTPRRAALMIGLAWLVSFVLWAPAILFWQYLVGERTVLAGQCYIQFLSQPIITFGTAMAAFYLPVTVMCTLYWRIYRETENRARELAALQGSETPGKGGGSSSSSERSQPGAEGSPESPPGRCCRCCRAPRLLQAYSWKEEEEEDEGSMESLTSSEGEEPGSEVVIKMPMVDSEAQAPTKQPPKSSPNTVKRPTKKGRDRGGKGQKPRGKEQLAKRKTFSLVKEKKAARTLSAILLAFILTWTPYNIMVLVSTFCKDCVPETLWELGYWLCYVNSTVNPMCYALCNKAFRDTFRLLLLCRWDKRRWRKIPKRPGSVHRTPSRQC
HePTP inhibitor: human HePTP phosphatase inhibition; P35236; recombinant HePTP phosphatase activity, OD absorbance; inhibition, % at 20 µM; actives 0.64% (n = 110,000); AID 521; in the data active = inhibition above about 50%;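 note: plate controls were vehicle for no effect and reference inhibitor for full effect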
D1 mod: allosteric modulators of human D1 dopamine receptor; B-score at 10 µM; HEK293 D1, CRE-luciferase, dopamine EC30 potentiation; actives deviate in either direction; actives 5.9% (n = 58,000); AID 641;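 active = luminescence count or its row- and column-corrected plate score outside the 99.7% band of the plate's sample wells, on either side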
RORA act: RORA (human) activation; actives 1.5% (n = 65,000); AID 560; activation, % at 10 µM; P35398; CHO-K1 Gal4-RORA LBD luciferase reporter, luminescence; percent increase over mock-subtracted basal signal;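 active = activation above the mean of all tested compounds plus 3 SD, cut at about 49% in these data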;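 note: 0% = DMSO-treated RORA cells and 100% = added signal equal to DMSO minus mock-transfected cells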
M1 agonist: activates the M1 muscarinic receptor. CHO-M1 cells, Fluo-4 calcium fluorescence, agonist mode; active compounds read high. B-score at 10 µM. actives 3% (n = 64,000). AID 626;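 active = fluorescence rise, raw or as B-score row- and column-corrected plate score, outside the 99.7% band of its plate's samples, either direction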
D1 mod confirm: D1 receptor (human) allosteric modulation, confirmed; luminescence at 10 µM; HEK293 D1 CRE-luciferase, dopamine EC30 potentiation; active compounds read high; actives 88% (n = 2,200); shares compounds with D1 mod;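 active = luminescence in either of two replicates above the same-plate mean plus 3 SD of the low-dose dopamine control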
D1 ag no DA: secondary test of D1 modulators: activity without dopamine; luminescence at 10 µM; actives 0.8% (n = 1,900); HEK293 D1 CRE-luciferase, luminescence, no dopamine; active compounds read high; AID 646; shares compounds with D1 mod; in the data active = luminescence above about 3900
Isoprot counter: counter-screen for D1 modulators: isoproterenol response in HEK293 cells | shares compounds with D1 mod | HEK293 D1 CRE-luciferase, isoproterenol EC30 counter-screen | calls only at 10 µM | actives 63% (n = 2,200);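 active = luminescence in either replicate above plate mean of wells with a partly effective reference agonist dose plus 3 SD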;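 note: isoproterenol raises cAMP through native beta-adrenoceptor Gs so signal bypasses D1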
Starred values were filed as active, the others as inactive; i = inactive; . = not tested or not shown; + = active, no number. In the library only some 8.2% were active in any assay of this set; here they are far more common.

SMILES	SF1 activator	M1 antag	HePTP inhibitor	D1 mod	RORA act	M1 agonist	D1 mod confirm	D1 ag no DA	Isoprot counter
O=C(Nc1ccc(Br)cc1)Nc1cccc(Cl)c1	.	.	-1	.	.	.	.	.	.
N#CCCN1CCN(S(=O)(=O)c2ccc(S(=O)(=O)N3CCCCCC3)cc2)CC1	-9	-0.094	4	-0.0026	12	-0.42	.	.	.
Cc1ccc(C(=O)CSc2nc3cccnc3n2C)cc1	2	.	6	.	12	.	.	.	.
CCOC(=O)c1c(O)c2ccccc2n(-c2ccccc2)c1=O	-12	0.00052	6	-0.25	-19	1	.	.	.
COc1cccc(Cn2nnc(C(=O)Nc3cc(Cl)ccc3OC)c2N)c1	2	0.13	4	1.4	-13	-0.18	.	.	.
Fc1ccc(NC(=S)N(CCN(C(=S)Nc2ccc(F)cc2)c2ccccc2)c2ccccc2)cc1	.	.	-5	.	.	.	.	.	.
Cc1cccc(NC(=O)CN2CCOCC2)c1C	.	.	6	.	.	.	.	.	.
CCC(c1nnnn1CCOC)N(Cc1ccc(C)cc1)Cc1cc2cc(OC)ccc2[nH]c1=O (stereo not drawn)	8	0.35	7	5.8*	1	-1.2	14016*	1612	+
C=CCNc1nc(N)c(C(=O)Nc2cc(C)on2)s1	44	-0.42	7	.	42	0.54	.	.	.
CC(Nc1ccc(Br)cn1)c1cc(Cl)ccc1O (stereo not drawn)	-8	.	-4	0.32	5	.	.	.	.
O=C1CC(c2ccccc2)C(C(=O)O)N1 (stereo not drawn)	-9	-0.15	2	15*	10	0.66	4528	.	i
Cc1ccc(C(C)C)c(OCC(=O)Nc2ccc(-c3nc4ncccc4o3)cc2)c1	.	.	6	.	.	.	.	.	.
COc1nc(NCc2ccco2)nc(N2CCC(C)CC2)n1	-10	-0.36	4	10*	-6	0.38	15736*	1680	+
C=CCN1C(=O)/C(=C\c2cccc3ccccc23)C(=O)NC1=S	.	.	-3	.	.	.	.	.	.
CCOC(=O)c1cc(CC)sc1NC(=O)COC	0	-1.6	9	12*	26	-0.67	17728*	1632	+
CC(=O)NC1Sc2ccccc2N=C1c1ccccc1 (stereo not drawn)	59*	0.69	-4	6.1*	42	0.74	7472*	.	i
CCC(c1nnnn1Cc1ccccc1)N(Cc1ccco1)Cc1cc2cc(OC)ccc2[nH]c1=O (stereo not drawn)	8	-0.83	8	.	-17	0.5	.	.	.
NC(=O)c1ccccc1NC(=O)c1ccc(I)cc1	.	.	-2	.	.	.	.	.	.
COc1cc(CNC(=O)OCC(C)C)cc(OC)c1OC	-4	-0.13	0	1.4	7	-0.28	.	.	.
CSc1ccccc1NC(=O)c1onc(C)c1Cl	2	0.94	1	1.6*	-5	0.29	7308*	1580	i
CCOc1ccc(CC(=O)Nc2c(C(N)=O)oc3ccccc23)cc1OCC	-6	0.36	12	4.5*	24	1	7352*	1544	i
CCOC(=O)c1c(C)nc(-c2ccccc2)nc1N	58*	0.63	2	4.1*	51*	0.46	8680*	1600	+
CCC(C(=O)NC1CCCC1)N(C(=O)Cn1nnc(-c2ccc(OC)c(OC)c2)n1)C1CCCCC1 (stereo not drawn)	-6	0.63	7	6.8*	-18	0.34	9072*	1456	+
Cc1cccc(-c2c3c(=O)n(C)c(=O)n(C)c3cn2-c2ccccc2O)c1	10	0.48	4	5.8*	11	0.56	9336*	1844	i
Nc1[nH]nc2nc(N3CCOCC3)nc(-c3ccccc3)c12	14	0.46	1	9.8*	12	0.53	13488*	.	+
SMILES	SF1 activator	M1 antag	HePTP inhibitor	D1 mod	RORA act	M1 agonist	D1 mod confirm	D1 ag no DA	Isoprot counter
O=S(=O)(c1cccs1)N1CCN(c2ccccn2)CC1	-8	-0.74	-5	11*	12	-0.11	10548*	1832	i
CC(=O)c1cccc(NC(=O)C2CCCN2S(=O)(=O)c2cccc3cccnc23)c1 (stereo not drawn)	-24	0.087	-12	-0.31	-13	-0.4	.	.	.
COc1cccc(-n2nnc3c(=O)n(CC(=O)NC4CCCC4)cnc32)c1	0	-0.14	1	4.4*	14	-0.42	8080	1872	i
CCCn1nc(NS(C)(=O)=O)c2cc3cccc(C)c3nc21	-5	0.4	-10	16*	-3	-0.4	16772*	1876	+
O=C(c1cc(-c2ccncc2)nc2ccccc12)N1CCN(c2ccccn2)CC1	13	-0.34	6	-0.24	24	1.6	.	.	.
CCOCCn1c(CN(Cc2ccccc2)Cc2ccccc2)nc2c1c(=O)[nH]c(=O)n2C	7	0.11	-5	.	-2	0.64	.	.	.
CC1=C(C#N)c2nc(N)c(C#N)c(C)c2/C1=C\c1ccc(-c2cccc(Cl)c2)o1	.	.	4	.	.	.	.	.	.
c1ccc2c(c1)CCN(c1nc3ccccc3n3cnnc13)C2	4	-0.16	3	7.9*	5	0.22	13016*	1668	+
CCCN1C2=NS(=O)(=O)CCN2c2ccccc21	4	-0.038	-8	8.4*	-10	-0.51	20272*	2056	+
Cc1cc(C)n(-c2ncc(-c3ccccc3)nn2)n1	30	0.23	-2	4.5*	36	-0.00035	6696*	.	i
COCCN(Cc1cc2cc3c(cc2n2nnnc12)OCO3)C(=O)c1ccccc1F	0	-0.47	-4	2.5	-8	0.81	.	.	.
CCN(CC)S(=O)(=O)c1ccc(Cl)c(C(=O)NC2CCCCC2)c1	.	.	-9	.	.	.	.	.	.
CC1N=C2c3ccccc3N=C(SCc3cc(=O)n4cc(Cl)ccc4n3)N2C1=O (stereo not drawn)	-1	0.0059	8	4.2*	-5	-0.12	10900*	1568	+
CC1(C)CC2CC(C)(CN2C(=O)CN2C(=O)c3ccccc3C2=O)C1 (stereo not drawn)	-3	-0.26	7	1.3	-18	-0.15	.	.	.
CC(=O)Nc1cc(C(=O)N2CCOCC2)ccc1S(=O)(=O)c1ccc(C)cc1	-4	0.29	-11	5.6*	29	-0.44	5968	1596	i
O=c1/c(=C/c2cccc([N+](=O)[O-])c2)sc2nc3cc(Br)cnc3n12	.	.	1	.	.	.	.	.	.
CCOC(=O)CSc1nc2sc3c(c2c(=O)n1CC)CC(C)(C)OC3	.	-0.6	4	5.9*	.	-0.52	8088*	1472	+

From PubChem
